Assay results: ChEMBL document CHEMBL3286234, “Synthesis, Characterization, and in Vitro Evaluation of a New TSPO-Selective Bifunctional Chelate Ligand” (ACS Med Chem Lett, 2014)
Active and inactive are the calls of the source. The calls are words filed in the database; no cut-off is given here.

What was measured:
Translocator protein = Translocator protein (Rattus norvegicus, UniProt P16257); experiment: Displacement of [3H]PK11195 from TSPO in rat C6 cell membrane after 90 mins by radioligand binding assay; assay type: cell membranes
How it was run: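 Affinity for TSPO was measured on membrane extracts of C6 glioma cells and reported as Ki (nM).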

C6 [1] = experiment: Cytotoxicity against rat C6 cells overexpressing TSPO assessed as inhibition of cell viability after 72 hrs by MTT assay; assay type: functional, cell-based; conditions: C6, 72 h
How it was run: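 Cells exposed to drug over 0.05 to 100 μM at 37 °C for 72 h; IC50 reported.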

[2] = Induction of double strand breaks in supercoiled pET plasmid DNA (unknown origin) at 10 uM pretreated for 2 hrs by agarose gel electrophoresis in presence of CuCl2 and GSH
How it was run: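 Ligand (0.5, 1, 2 or 10 μM) preincubated 2 h with CuCl2 (5 equiv) and GSH (50 equiv), then reacted with pET plasmid for 1 h at 37 °C. Products separated on 1% agarose gel stained with ethidium bromide and scored as supercoiled (I), open circular (II) and linear (III) forms.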

A2780 = experiment: Cytotoxicity against cisplatin-sensitive human A2780 cells assessed as inhibition of cell viability after 72 hrs by MTT assay; assay type: functional, cell-based; conditions: A2780, 72 h
How it was run: (§1)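 Cells treated across 0.05 to 100 μM and incubated 72 h at 37 °C; IC50 in μM.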

A2780cisR [3] = experiment: Cytotoxicity against human A2780cisR cells assessed as inhibition of cell viability after 72 hrs by MTT assay; assay type: functional, cell-based; how it was run: as §1
A2780cisR [4] = experiment: Resistance factor, ratio of IC50 for human A2780cisR cells to IC50 for cisplatin-sensitive human A2780 cells; assay type: functional
[5] = Induction of double strand breaks in supercoiled pET plasmid DNA (unknown origin) at 0.5 to 10 uM pretreated for 2 hrs by agarose gel electrophoresis in presence of CuCl2 and GSH
How it was run: (§2)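 Compound preincubated 2 h with CuCl2 (5 equiv) and GSH (50 equiv), then reacted with pET plasmid DNA for 1 h at 37 °C at 0.5, 1, 2 or 10 μM. Forms I, II and III resolved on 1% agarose gel stained with ethidium bromide. Controls were untreated DNA and CuCl2 plus GSH alone.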

[6] = Induction of single strand breaks in supercoiled pET plasmid DNA (unknown origin) at 0.5 to 10 uM pretreated for 2 hrs by agarose gel electrophoresis in presence of CuCl2 and GSH; how it was run: as §2
[7] = Induction of double strand breaks in supercoiled pET plasmid DNA (unknown origin) at 10 uM pretreated for 2 hrs by agarose gel electrophoresis in absence of CuCl2
How it was run: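 Compound at 10 μM, without CuCl2, incubated with pET plasmid DNA. Supercoiled, open circular and linear forms resolved on 1% agarose gel stained with ethidium bromide.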

C6 [8] = experiment: Induction of mitochondrial and nuclear structure modification in rat C6 cells assessed as fragmented nuclei and mitochondria at 10 uM after 24 hrs by MitoTracker Red/DAPI staining based fluorescence microscopy; assay type: functional, cell-based
How it was run: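 C6 glioma cells exposed at 10 μM for 24 h, then stained with MitoTracker Red for mitochondria and DAPI for nuclei. Morphology assessed with a digital imaging system. Untreated cells served as control.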

C6 [9] = experiment: Antiproliferative activity in rat C6 cells assessed as proportion of cells with depolarized mitochondrial membrane potential at 10 uM after 24 hrs by JC-1 staining based flow cytometry (reference value: 0.21%); assay type: functional
C6 [10] = experiment: Cell cycle arrest in rat C6 cells at 10 uM after 24 hrs by propidium iodide staining based flow cytometry; assay type: functional
How it was run: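 C6 glioma cells exposed to 10 μM for 24 h, then cell cycle histograms recorded by flow cytometry. Untreated cells served as control.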

C6 [11] = experiment: Cell cycle arrest in rat C6 cells assessed as proportion of cells at sub-G1 phase at 0.3 uM after 72 hrs by propidium iodide staining based flow cytometry (reference value: 5.89%); assay type: functional
C6 [12] = experiment: Cell cycle arrest in rat C6 cells assessed as proportion of cells at G0/G1 phase at 0.3 uM after 72 hrs by propidium iodide staining based flow cytometry (reference value: 54.94%); assay type: functional
C6 [13] = experiment: Cell cycle arrest in rat C6 cells assessed as proportion of cells at S phase at 0.3 uM after 72 hrs by propidium iodide staining based flow cytometry (reference value: 11.15%); assay type: functional
C6 [14] = experiment: Cell cycle arrest in rat C6 cells assessed as proportion of cells at G2/M phase at 0.3 uM after 72 hrs by propidium iodide staining based flow cytometry (reference value: 28.02%); assay type: functional

Chain of Translocator protein (P16257 whole entry, looked up): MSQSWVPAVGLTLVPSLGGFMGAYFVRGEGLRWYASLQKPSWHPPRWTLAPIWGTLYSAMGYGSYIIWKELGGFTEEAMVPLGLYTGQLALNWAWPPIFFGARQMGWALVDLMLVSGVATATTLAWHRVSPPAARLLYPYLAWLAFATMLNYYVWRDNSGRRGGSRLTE

**Q.** Which Ki (Translocator protein) does the source give for `CCCN(CCC)C(=O)Cc1c(-c2ccc(Cl)cc2)nc2c(N)cccn12` here?
**A.** 0.0016 µM

**Q.** And the IC50 (C6 [1])?
**A.** 19.7 µM

**Q.** And the Activity [2]?
**A.** inactive

**Q.** Which Ki (Translocator protein) does the source give for `CCCN(CCC)C(=O)Cc1c(-c2ccc(Cl)cc2)nc2c(NC(=O)CN(Cc3ccccn3)Cc3ccccn3)cccn12` here?
**A.** 0.239 µM

**Q.** What about the IC50 (C6 [1]) of the same compound?
**A.** 0.27 µM

**Q.** And the IC50 (A2780)?
**A.** 9.02 µM

**Q.** What about the IC50 (A2780cisR [3]) of the same compound?
**A.** 9.21 µM

**Q.** What about the “Ratio IC50” value (A2780cisR [4]) of the same compound?
**A.** 1.02

**Q.** What about the Activity [5] of the same compound?
**A.** Active

**Q.** What about the Activity [6] of the same compound?
**A.** inactive

**Q.** What about the Activity [7] of the same compound?
**A.** inactive

**Q.** What about the Activity (C6 [8]) of the same compound?
**A.** Active

**Q.** And the Activity (C6 [9])?
**A.** 2.47%

**Q.** And the Activity (C6 [10])?
**A.** inactive

**Q.** What about the Activity (C6 [11]) of the same compound?
**A.** 9.06%

**Q.** And the Activity (C6 [12])?
**A.** 49.07%

**Q.** And the Activity (C6 [13])?
**A.** 13.18%

**Q.** And the Activity (C6 [14])?
**A.** 28.69%
